Laboratory results reported in ChEMBL document CHEMBL1122765, “Cyclic melanotropins. 5. Importance of the C-terminal tripeptide (Lys-Pro-Val)” (1984).
Bridge positions count the residues as written; N and C are the ends. Peptide text beside a SMILES is read from it.

Tests used:
Anolis carolinensis = assay: Ability to stimulate melanosome dispersion in vitro in the lizard skin activity measured relative to alpha-MSH; format: functional
Outline: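 Anolis carolinensis skin in vitro; melanosome dispersion read as skin darkening. Test solutions serially diluted from a 10⁻⁴ M stock. n = 6 skins per point, mean ± SE. Relative potency versus α-MSH taken from parallel dose–response curves over the linear range.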

Lithobates pipiens = assay: Ability to stimulate melanosome dispersion in vitro in the frog skin activity measured relative to alpha-MSH; format: functional
Outline: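 Rana pipiens skin in vitro; melanosome dispersion read as skin darkening. Test solutions made by serial dilution from a 10⁻⁴ M stock. n = 6 or more skins per point, mean ± SE. Potency relative to α-MSH derived from parallel dose–response curves over the linear portion.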

Mus musculus = organism: Mus musculus; assay: Adenylate cyclase activity in vitro in the membrane fraction from S-91 mouse melanoma tumors activity measured relative to alpha-MSH; format: functional, cell membranes
Outline: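 Particulate membrane fraction from S-91 (Cloudman) melanoma tumors grown in […] mice. Adenylate cyclase measured as conversion of [α-³²P]ATP to [³²P]cAMP, with cAMP isolated and detected by the Salomon method. Potency relative to α-MSH from parallel dose–response curves.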

| SMILES | Relative potency (Anolis carolinensis) | Relative potency (Lithobates pipiens) | Relative potency (Mus musculus) |
| --- | --- | --- | --- |
| CSCC[C@H](NC(C)=O)C(=O)N[C@@H](CCC(=O)O)C(=O)N[C@@H](Cc1c[nH]cn1)C(=O)N[C@@H](Cc1ccccc1)C(=O)N[C@@H](CCCN=C(N)N)C(=O)N[C@@H](Cc1c[nH]c2ccccc12)C(=O)NCC(N)=O | 0.03 | 0.0007 | 0.03 |
| CC(=O)N[C@H]1CSSC[C@@H](C(N)=O)NC(=O)[C@H](Cc2c[nH]c3ccccc23)NC(=O)[C@H](CCCN=C(N)N)NC(=O)[C@H](Cc2ccccc2)NC(=O)[C@H](Cc2c[nH]cn2)NC(=O)[C@H](CCC(=O)O)NC1=O | 0.003 | 0.06 | – |
| CC(=O)N[C@H]1CSSC[C@@H](C(=O)N[C@@H](CCCCN)C(=O)N2CCC[C@H]2C(N)=O)NC(=O)[C@H](Cc2c[nH]c3ccccc23)NC(=O)[C@H](CCCN=C(N)N)NC(=O)[C@@H](Cc2ccccc2)NC(=O)[C@H](Cc2c[nH]cn2)NC(=O)[C@H](CCC(=O)O)NC1=O | 6 | 20 | – |
| CC(=O)N[C@H]1CSSC[C@@H](C(=O)N[C@@H](CCCCN)C(N)=O)NC(=O)[C@H](Cc2c[nH]c3ccccc23)NC(=O)[C@H](CCCN=C(N)N)NC(=O)[C@H](Cc2ccccc2)NC(=O)[C@H](Cc2c[nH]cn2)NC(=O)[C@H](CCC(=O)O)NC1=O | 0.07 | 0.16 | – |
| CC(=O)N[C@H]1CSSC[C@@H](C(=O)N[C@@H](CCCCN)C(=O)N2CCC[C@H]2C(N)=O)NC(=O)[C@H](Cc2c[nH]c3ccccc23)NC(=O)[C@H](CCCN=C(N)N)NC(=O)[C@H](Cc2ccccc2)NC(=O)[C@H](Cc2c[nH]cn2)NC(=O)[C@H](CCC(=O)O)NC1=O | 1.5 | 10 | – |
| CC(=O)N[C@H]1CSSC[C@@H](C(=O)N[C@@H](CCCCN)C(=O)N2CCC[C@@H]2C(N)=O)NC(=O)[C@H](Cc2c[nH]c3ccccc23)NC(=O)[C@@H](CCCN=C(N)N)NC(=O)[C@H](Cc2ccccc2)NC(=O)[C@@H](Cc2c[nH]cn2)NC(=O)[C@H](CCC(=O)O)NC1=O | – | – | 1.4 |
| CC(=O)N[C@H]1CSSC[C@@H](C(N)=O)NC(=O)[C@H](Cc2c[nH]c3ccccc23)NC(=O)[C@@H](CCCN=C(N)N)NC(=O)[C@H](Cc2ccccc2)NC(=O)[C@@H](Cc2c[nH]cn2)NC(=O)[C@H](CCC(=O)O)NC1=O | – | – | 0.016 |
| CC(=O)N[C@H]1CSSC[C@@H](C(=O)N[C@@H](CCCCN)C(=O)N2CCC[C@@H]2C(=O)N[C@H](C(N)=O)C(C)C)NC(=O)[C@H](Cc2c[nH]c3ccccc23)NC(=O)[C@@H](CCCN=C(N)N)NC(=O)[C@H](Cc2ccccc2)NC(=O)[C@@H](Cc2c[nH]cn2)NC(=O)[C@H](CCC(=O)O)NC1=O | – | – | 1.1 |
| CC(=O)N[C@@H](CO)C(=O)N[C@@H](Cc1ccc(O)cc1)C(=O)N[C@@H](CO)C(=O)N[C@H]1CSSC[C@@H](C(=O)N[C@@H](CCCCN)C(=O)N2CCC[C@H]2C(=O)N[C@H](C(N)=O)C(C)C)NC(=O)[C@H](Cc2c[nH]c3ccccc23)NC(=O)[C@H](CCCN=C(N)N)NC(=O)[C@H](Cc2ccccc2)NC(=O)[C@H](Cc2c[nH]cn2)NC(=O)[C@H](CCC(=O)O)NC1=O (Ac-SYSCEHFRWCKPV-NH2; disulfide 4-10) | 2 | 10 | – |
| CC(=O)N[C@H]1CSSC[C@@H](C(=O)N[C@@H](CCCCN)C(=O)N2CCC[C@H]2C(=O)N[C@H](C(N)=O)C(C)C)NC(=O)[C@H](Cc2c[nH]c3ccccc23)NC(=O)[C@H](CCCN=C(N)N)NC(=O)[C@H](Cc2ccccc2)NC(=O)[C@H](Cc2c[nH]cn2)NC(=O)[C@H](CCC(=O)O)NC1=O | 0.6 | 30 | – |
| CC(=O)N[C@H]1CSSC[C@@H](C(=O)N[C@@H](CCCCN)C(N)=O)NC(=O)[C@H](Cc2c[nH]c3ccccc23)NC(=O)[C@@H](CCCN=C(N)N)NC(=O)[C@H](Cc2ccccc2)NC(=O)[C@@H](Cc2c[nH]cn2)NC(=O)[C@H](CCC(=O)O)NC1=O | – | – | 0.16 |
